The values below come from publication PMC5924903 (Proceedings of the National Academy of Sciences of the …, 2018).

Peptide text beside a SMILES is read from it.

For this test, the system named is HsNAA10. Briefly: Nt acetyltransferase inhibitor assay. In kind it is biochemical. Conditions: Ki panel of human NATs. The essentials:
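In vitro Nt-acetylation assay on purified human NAT enzymes. IC50 values were determined for NAA80. Ki values for the bisubstrate inhibitor were determined across a panel of human NATs. Each reaction was run at least three times, in triplicate. Errors are given as SD.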

As for `CC[C@H](C)[C@H](NC(=O)[C@H](CC(=O)O)NC(=O)[C@H](CC(=O)O)NC(=O)[C@H](CC(=O)O)NC(=O)CSCCNC(=O)CCNC(=O)[C@H](O)C(C)(C)COP(=O)(O)OP(=O)(O)OC[C@H]1O[C@@H](n2cnc3c(N)ncnc32)[C@H](O)[C@@H]1OP(=O)(O)O)C(N)=O` [CoA-Ac-DDDI-NH2] (HELM PEPTIDE1{[CC(C)(COP(=O)(O)OP(=O)(O)OC[C@H]1O[C@@H](n2cnc3c(N)ncnc32)[C@H](O)[C@@H]1OP(=O)(O)O)[C@@H](O)C(=O)[*:2]].[bAla].[O=C(CSCCN[*:1])[*:2]].D.D.D.I.[am]}$$$$V2.0), the “Fold reduced potency for NAA10 compared with NAA80” value stood at 88 fold.
